SENP1 inh: SENP1 (human) catalytic domain inhibition. Q9P0U3. recombinant SENP1 catalytic domain, CyPet-SUMO1-YPet FRET cleavage. inhibition, % at 10 µM. hit rate 0.21% among 360,000;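 active = inhibition at least 30% at 10 µM, raw YFP signal under a set limit, fluorescence ratio 0.5 to 1.5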;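 also: 0% = enzyme with DMSO and 100% = no enzyme wells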
Target sequence (Q9P0U3 419-644 limits assumed): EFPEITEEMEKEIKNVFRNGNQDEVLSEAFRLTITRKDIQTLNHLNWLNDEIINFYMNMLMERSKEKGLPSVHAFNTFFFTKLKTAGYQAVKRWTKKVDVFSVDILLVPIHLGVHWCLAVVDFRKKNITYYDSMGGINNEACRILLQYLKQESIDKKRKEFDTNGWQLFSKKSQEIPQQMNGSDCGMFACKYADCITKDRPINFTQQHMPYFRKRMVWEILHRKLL
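Test system: recombinant human SENP1 catalytic domain, His6-tagged / Medium: pH 8 Tris buffer with EDTA, NaCl, BME, BSA, NP40, catalase / Also added: SUMO1 FRET substrate flanked by Cypet and Ypet, 25 nM / Times: 50 min reaction at room temperature / Signal: FRET, CFP and YFP emission / Control set: no-enzyme low control and enzyme-plus-DMSO high control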
NR3A LBD binder: modulators (binders) of human NR3A ligand-binding domain; NR3A LBD differential scanning fluorimetry, Tm shift; 0% = protein alone, 100% = glycine-bound protein; Tm shift relative to glycine control, % at 25 µM; hit rate 2.5% among 340,000; AID 1259313;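 active = melting temperature shift of at least 10% of the positive control shift, at one fixed dose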
NadD block: blocks S. aureus nicotinate mononucleotide adenylyltransferase. inhibition, % at 20 µM. hit rate 0.78% among 360,000. AID 602399. purified NadD enzyme, colorimetric absorbance read-out; in the data active = inhibition above about 26%
ATG4B inh: blocks human ATG4B protease cleavage of LC3 substrate. ATG4B cleavage of LC3-PLA2, NBD-HPC fluorescence, 1 h. AID 504462. inhibition, % at 8.33 µM. hit rate 0.51% among 340,000. Q9Y4P1; in the data active = inhibition above about 40%
UCH37 DUB inh: human UCH37 deubiquitinating enzyme inhibition | inhibition, % (test concentration not listed) | purified proteasome/UCH37, Ub-AMC cleavage fluorescence | hit rate 0.33% among 330,000 | Q9Y5K5;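 active = mean inhibition over replicate wells above about 20%, limit read from the data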;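 also: 0% = compound-free wells with enzyme and 100% = wells lacking proteasome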
Target sequence (Q9Y5K5 whole entry, looked up): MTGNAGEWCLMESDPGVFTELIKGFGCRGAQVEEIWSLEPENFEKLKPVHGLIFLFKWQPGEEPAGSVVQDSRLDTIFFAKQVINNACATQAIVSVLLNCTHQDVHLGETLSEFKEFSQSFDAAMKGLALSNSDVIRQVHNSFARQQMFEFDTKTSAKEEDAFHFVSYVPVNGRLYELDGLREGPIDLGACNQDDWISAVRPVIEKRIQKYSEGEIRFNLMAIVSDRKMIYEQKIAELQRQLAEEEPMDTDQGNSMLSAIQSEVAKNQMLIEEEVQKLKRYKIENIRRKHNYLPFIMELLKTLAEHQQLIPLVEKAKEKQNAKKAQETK
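Test system – human UCH37 enzyme supplied as purified proteasome complex · Incubation – 30 min preincubation with enzyme, 25 min cleavage at room temperature · Detection – AMC fluorescence from Ub-AMC cleavage, excitation 355 nm, emission 460 nm · Benchmarks – no-proteasome wells (full inhibition) and compound-free wells (no inhibition)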
Starred values were filed as active, the others as inactive; x = no result given. In the library only some 3.6% were active in any assay of this set; here they are far more common.

SMILES	SENP1 inh	NR3A LBD binder	NadD block	ATG4B inh	UCH37 DUB inh
COc1ccc(CCNC(=O)c2ccccc2C(=O)NCCc2ccc(OC)cc2)cc1	-1	-1	-3	1	-3
COCCNC(=S)N/N=C(\C)c1ccccc1O	0	6	-1	1	x
CC(=NNc1ccc(C(=O)O)cc1)c1ccc2c(c1)Nc1ccccc1S2	x	x	x	x	-52
c1ccc2c(-c3nc(C4CCCCC4)no3)cc(-c3ccncc3)nc2c1	3	15*	-1	11	-7
COc1cc(/C=C2\N=C3CCCCCN3C2=O)ccc1O	37*	-1	3	-11	12
Cc1ccc(NC(=O)C2CCN(S(=O)(=O)c3c(C)noc3/C=C/c3ccco3)CC2)nc1	2	-1	10	-3	1
Cc1ccc(OCC(=O)Nc2ccc3oc(=O)ccc3c2)cc1	-1	-18	-9	0	-15
O=[N+]([O-])c1ccc(-c2nc(Nc3cccc(O)c3)c3ccccc3n2)cc1	0	30*	12	21	1
O=C(N/N=C/c1ccc(Cl)cc1)c1sccc1OCc1ccc(F)cc1	-1	22*	0	-10	x
Cc1cc(C)cc(NC(=O)C2CCCN2/C=C/C(=O)C(F)(F)F)c1 (stereo not drawn)	-2	13*	-1	1	8
O=C(Nc1ccccc1)c1ccc2nc(-c3ccco3)c(-c3ccco3)nc2c1	-27	-19	23	17	-17
COc1cccc(C2CC(c3cccs3)=NN2C(=O)CSc2nc3c(cnn3-c3ccc(F)cc3)c(=O)[nH]2)c1OC (stereo not drawn)	-2	-28	39*	8	-33
CCOc1ccc(Nc2nnc(SCc3nc4ccccc4c(=O)[nH]3)s2)cc1	-22	1	6	0	4
COC(=O)c1ccc(CSc2nc3ccccc3c(=O)n2-c2ccc(OC)c(OC)c2)o1	0	0	-4	19	1
COc1ccc(O)c(C=NN2CCCCC2)c1	x	x	x	x	7
Cc1ccc(S(=O)(=O)NCC2CCC(C(=O)NCc3ccc4c(c3)OCO4)CC2)cc1 (stereo not drawn)	-1	15*	-1	-18	0
C/C(=N\NC(=O)c1nnn(-c2nonc2N)c1CN1CCc2ccccc21)c1ccccc1O	-22	1	42*	1	x
COc1cccc(C=Nn2c(C)nnc2C)c1OC	x	x	x	x	-7
COCCCNC(=O)c1ccc2c(=O)n(Cc3ccc4c(c3)OCO4)c(=S)[nH]c2c1	2	12*	-3	-13	1
O=C(Cc1cccc([N+](=O)[O-])c1)Nc1ccc(C(=O)N2CCOCC2)cc1	0	-3	-3	-7	29*
CCc1ccc(-c2cc(C(=O)NN=Cc3c[nH]c4ccccc34)[nH]n2)cc1	x	x	x	x	-19
Cc1c(C(=O)NN=Cc2ccncc2)no[n+]1[O-]	x	x	x	x	3
O=C(CSc1nc2nn(-c3ccccc3)c(=O)c-2c2n1CCCCC2)c1ccc(O)c(O)c1	1	2	57*	-16	5
O=C(CNCCO)N1CCc2ccccc21	-1	0	-1	-6	2
CCOc1ccc2nc(N/C(N)=N/C(=S)Nc3cccc(OC)c3)nc(C)c2c1	-2	14*	8	3	-6
SMILES	SENP1 inh	NR3A LBD binder	NadD block	ATG4B inh	UCH37 DUB inh
C=CCc1cccc(/C=N/NC(=O)CNc2cccc3ccccc23)c1O	-1	30*	7	1	x
CCCCC1=CC2=C(c3ccco3)C(=O)C(C)(OC(=O)c3ccc(OC)cc3)C(=O)C2=CN1Cc1ccco1 (stereo not drawn)	31	-2	37*	16	5
O=C1C2=C(c3ccccc31)[N+](=O)C1CCCCC1N2[O-] (stereo not drawn)	-1	0	4	-2	27*
O=C(O)c1ccc(COc2ccc(C=NNC(=O)c3cccs3)cc2)cc1	x	x	x	x	5
O=c1[nH]c(=O)c2nnc(NN=Cc3ccc(O)cc3)nc2[nH]1	x	x	x	x	4
CN1CCN(S(=O)(=O)c2ccc(NC(=O)c3ccc(Br)s3)cc2)CC1	2	29*	-11	-11	1
C#CCOCCOCCOCCNc1nc(N2CCN(C(=O)CCCCCCCCCCNC(=O)[C@@H](CCSC)n3cc(CCO)nn3)CC2)nc(N2CCN(C(=O)CCCCCCCCCCNC(=O)[C@H]([C@@H](C)CC)n3cc(CCCCN=C(N)N)nn3)CC2)n1	3	7	68*	35	x
Cc1cc2nc(CCN(Cc3cccnc3)C(=S)Nc3ccccc3)[nH]c2cc1C	1	-1	3	-9	0
COCC(=O)n1nc(-c2ccccc2)nc1NCc1ccccc1	2	1	-4	4	3
CC(=NNC(=O)c1cccnc1)c1ccc(-n2ccnc2)cc1	x	x	x	x	1
CC1(C)CC(=O)C2=C(C1)NC(SCC(=O)Nc1ccccc1)=C(C#N)C21CCCCC1	-11	12*	12	-4	3
COc1cccc(C=NNc2ncnc3scc(-c4ccccc4)c23)c1OC	x	x	x	x	7
Cc1ccc(OCC(=O)NN=Cc2ccncc2)c(C)c1	x	x	x	x	2
COc1cccc(NC(=O)c2cccc(Cl)c2)c1	0	28*	-5	0	2
Cc1ccc(NCN2C(=O)C(=O)c3ccccc32)nc1	0	13*	3	0	2
O=c1c2cc(Cl)ccc2[nH]c(=S)n1Cc1cccs1	3	19*	-3	6	-4
C[C@H](CO)N1C[C@H](C)[C@@H](CN(C)S(=O)(=O)c2ccc(F)cc2)Oc2ccc(NC(=O)Nc3ccc(C(F)(F)F)cc3)cc2C1=O	2	11*	22	-19	x
O=C(c1ccc(Cn2c(=O)[nH]c3ccccc3c2=O)cc1)N1CCN(c2ccccn2)CC1	-1	-2	4	4	0
CSc1ccccc1NC(=O)COC(=O)CCC(=O)c1ccc(F)cc1	5	3	-3	-6	3
COc1ccc(OC)c(NC(=O)c2ccc(NS(=O)(=O)c3c(C)noc3C)cc2)c1	2	3	-1	-13	3
COc1ccc(C(=O)NC(=S)N2CC(C)OC(C)C2)cc1OC (stereo not drawn)	0	12*	-2	2	3
CCOc1ccc2ccc(OCC)c(C=Nn3cnnc3)c2c1	x	x	x	x	2

Source: PubChem BioAssay
